Results reported in ChEMBL document CHEMBL4000150, “Synthesis and antitumor activity evaluation of PI3K inhibitors containing 3-substituted quinazolin-4(3H)-one moiety” (Bioorg Med Chem, 2015).

How the values were obtained:
HCT-116 = experiment: Antiproliferative activity against human HCT116 cells harboring PI3CA H1047R mutant after 72 hrs by MTT assay; assay type: functional, cell-based; details: HCT-116, 72 h
In short: (§1)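 Cells were grown as monolayers in DMEM + 10% FBS at 37 °C, 5% CO2, and seeded at 3000-5000/well, 24 h before dosing. They were exposed 72 h to final 10.0, 5.0, 1.0 and 0.5 μM. MTT (5 mg/mL in PBS) was then added for 4 h at 37 °C, formazan dissolved in DMSO and read at 570 nm. Three experiments in triplicate; IC50 derived from inhibition ratios.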

MCF7 = experiment: Antiproliferative activity against human MCF7 cells harboring PI3CA E545K mutant after 72 hrs by MTT assay; assay type: functional, cell-based; details: MCF7, 72 h; in short: as §1
[1] = target: PI3-kinase p110-alpha/p85-alpha (Homo sapiens, UniProt P42336); experiment: Inhibition of P110alpha/p85alpha (unknown origin) using L-alpha-phosphatidylinositol as substrate after 40 mins by ATP depletion assay; assay type: protein-complex assay
PI3K p110 beta/p85 alpha = PI3K p110 beta/p85 alpha (Homo sapiens, UniProt P42338); experiment: Inhibition of P110beta/p85alpha (unknown origin) using L-alpha-phosphatidylinositol as substrate after 40 mins by ATP depletion assay; assay type: protein-complex assay
[2] = target: PI3-kinase subunit gamma/Phosphoinositide 3-kinase regulatory subunit 5 (Homo sapiens, UniProt P48736); experiment: Inhibition of P110gamma/PIK3R5 (unknown origin) using L-alpha-phosphatidylinositol as substrate after 40 mins by ATP depletion assay; assay type: protein-complex assay
[3] = target: PI3-kinase p110-delta/p85-alpha (Homo sapiens, UniProt O00329); experiment: Inhibition of P110delta/p85alpha (unknown origin) using L-alpha-phosphatidylinositol as substrate after 40 mins by ATP depletion assay; assay type: protein-complex assay
[4] = target: Serine/threonine-protein kinase mTOR (Homo sapiens, UniProt P42345); experiment: Inhibition of mTOR (unknown origin) using L-alpha-phosphatidylinositol as substrate after 40 mins by ATP depletion assay
[5] = target: PI3-kinase p110-alpha/p85-alpha (Homo sapiens) (UniProt P27986+P42336); experiment: Ratio of BEZ235 IC50 to compound IC50 for P110alpha/p85alpha (unknown origin) using L-alpha-phosphatidylinositol as substrate after 40 mins by ATP depletion assay; assay type: protein-complex assay
CCRF S-180 [6] = experiment: Anticancer activity against mouse S180 cells homografted in mouse assessed as tumor growth inhibition at 20 mg/kg, po qd for 8 days measured on day 9 post dose relative to vehicle-treated control; assay type: functional; details: CCRF S-180, po, read-out: TGI
In short: (§2)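 3×10^6 S-180 cells injected s.c. into mouse flank (mice 19.5 ± 1.8 g); randomized, 8 per group. Dosing began next day, oral once daily for 8 days in DMSO:PEG400:5% glucose injection (1:7:2, v/v/v); vehicle group got equal solvent volume. Mice sacrificed Day 9, tumors weighed, and tumor-weight inhibitory ratio calculated versus solvent group.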

CCRF S-180 [7] = experiment: Anticancer activity against mouse S180 cells homografted in mouse assessed as tumor growth inhibition at 40 mg/kg, po qd for 8 days measured on day 9 post dose relative to vehicle-treated control; assay type: functional; details: CCRF S-180, po, read-out: TGI; in short: as §2
Mus musculus = experiment: Toxicity in mouse S180 cells homografted mouse assessed as reduction of body weight at 20 to 40 mg/kg, po qd for 8 days; assay type: organism-based; details: in vivo, 192 h
In short: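 S-180 sarcoma-bearing mice (3×10^6 cells s.c., flank; 8 per group) given oral doses once daily for 8 days in DMSO:PEG400:5% glucose injection (1:7:2, v/v/v), starting the day after implantation; solvent-only group as control. Body weight recorded daily through sacrifice on Day 9.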

Chain of PI3-kinase subunit gamma/Phosphoinositide 3-kinase regulatory subunit 5 (P48736 whole entry): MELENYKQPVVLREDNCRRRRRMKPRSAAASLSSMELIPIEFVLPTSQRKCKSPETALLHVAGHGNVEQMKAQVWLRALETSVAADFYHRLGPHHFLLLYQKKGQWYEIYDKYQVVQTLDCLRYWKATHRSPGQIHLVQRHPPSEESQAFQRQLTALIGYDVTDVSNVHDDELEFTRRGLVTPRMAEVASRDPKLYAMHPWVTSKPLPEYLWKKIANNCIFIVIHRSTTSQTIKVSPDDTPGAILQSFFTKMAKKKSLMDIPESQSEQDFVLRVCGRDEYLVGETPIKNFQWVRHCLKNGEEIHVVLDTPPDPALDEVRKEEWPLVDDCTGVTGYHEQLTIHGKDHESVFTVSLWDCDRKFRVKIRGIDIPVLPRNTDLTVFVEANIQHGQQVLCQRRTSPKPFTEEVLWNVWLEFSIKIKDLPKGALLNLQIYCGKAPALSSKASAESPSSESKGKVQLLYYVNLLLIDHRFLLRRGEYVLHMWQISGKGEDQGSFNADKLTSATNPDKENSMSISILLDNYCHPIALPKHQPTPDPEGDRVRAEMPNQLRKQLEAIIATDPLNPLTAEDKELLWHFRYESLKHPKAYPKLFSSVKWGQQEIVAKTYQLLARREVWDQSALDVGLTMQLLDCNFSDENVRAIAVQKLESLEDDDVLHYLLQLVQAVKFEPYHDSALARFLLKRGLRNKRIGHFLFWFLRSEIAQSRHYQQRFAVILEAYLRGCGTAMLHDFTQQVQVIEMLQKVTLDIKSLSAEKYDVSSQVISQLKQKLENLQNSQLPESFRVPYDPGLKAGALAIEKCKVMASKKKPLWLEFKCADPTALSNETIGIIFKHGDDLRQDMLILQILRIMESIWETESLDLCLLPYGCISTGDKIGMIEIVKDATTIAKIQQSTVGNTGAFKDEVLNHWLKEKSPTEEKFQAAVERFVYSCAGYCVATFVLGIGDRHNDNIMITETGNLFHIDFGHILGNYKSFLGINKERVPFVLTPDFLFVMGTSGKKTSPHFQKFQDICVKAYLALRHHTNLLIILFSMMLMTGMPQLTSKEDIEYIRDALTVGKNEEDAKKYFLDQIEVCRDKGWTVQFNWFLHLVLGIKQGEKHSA
Chain of PI3-kinase subunit gamma/Phosphoinositide 3-kinase regulatory subunit 5 (Q8WYR1 whole entry, further chain): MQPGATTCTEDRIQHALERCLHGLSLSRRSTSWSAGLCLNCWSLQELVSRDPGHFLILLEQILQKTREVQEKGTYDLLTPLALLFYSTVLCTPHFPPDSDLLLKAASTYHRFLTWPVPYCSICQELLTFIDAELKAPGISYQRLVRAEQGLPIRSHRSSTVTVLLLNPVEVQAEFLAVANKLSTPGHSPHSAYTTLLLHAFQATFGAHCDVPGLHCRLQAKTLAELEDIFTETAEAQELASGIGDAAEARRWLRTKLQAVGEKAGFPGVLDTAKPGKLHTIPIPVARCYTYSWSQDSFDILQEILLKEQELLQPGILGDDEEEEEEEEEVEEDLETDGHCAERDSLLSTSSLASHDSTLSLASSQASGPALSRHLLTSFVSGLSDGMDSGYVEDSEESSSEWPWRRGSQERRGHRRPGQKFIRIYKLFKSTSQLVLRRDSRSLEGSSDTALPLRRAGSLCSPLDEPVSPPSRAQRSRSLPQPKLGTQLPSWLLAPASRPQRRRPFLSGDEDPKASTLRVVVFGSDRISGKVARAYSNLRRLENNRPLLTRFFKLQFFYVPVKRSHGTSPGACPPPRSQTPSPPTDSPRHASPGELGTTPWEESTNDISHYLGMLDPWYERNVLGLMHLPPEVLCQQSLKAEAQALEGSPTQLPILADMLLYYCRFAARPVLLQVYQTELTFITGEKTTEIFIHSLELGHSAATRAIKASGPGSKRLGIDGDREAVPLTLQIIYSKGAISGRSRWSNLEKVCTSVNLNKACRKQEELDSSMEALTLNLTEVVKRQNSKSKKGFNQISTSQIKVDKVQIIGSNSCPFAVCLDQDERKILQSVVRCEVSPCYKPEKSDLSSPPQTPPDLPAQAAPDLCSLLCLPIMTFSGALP
Chain of PI3K p110 beta/p85 alpha (P27986 whole entry): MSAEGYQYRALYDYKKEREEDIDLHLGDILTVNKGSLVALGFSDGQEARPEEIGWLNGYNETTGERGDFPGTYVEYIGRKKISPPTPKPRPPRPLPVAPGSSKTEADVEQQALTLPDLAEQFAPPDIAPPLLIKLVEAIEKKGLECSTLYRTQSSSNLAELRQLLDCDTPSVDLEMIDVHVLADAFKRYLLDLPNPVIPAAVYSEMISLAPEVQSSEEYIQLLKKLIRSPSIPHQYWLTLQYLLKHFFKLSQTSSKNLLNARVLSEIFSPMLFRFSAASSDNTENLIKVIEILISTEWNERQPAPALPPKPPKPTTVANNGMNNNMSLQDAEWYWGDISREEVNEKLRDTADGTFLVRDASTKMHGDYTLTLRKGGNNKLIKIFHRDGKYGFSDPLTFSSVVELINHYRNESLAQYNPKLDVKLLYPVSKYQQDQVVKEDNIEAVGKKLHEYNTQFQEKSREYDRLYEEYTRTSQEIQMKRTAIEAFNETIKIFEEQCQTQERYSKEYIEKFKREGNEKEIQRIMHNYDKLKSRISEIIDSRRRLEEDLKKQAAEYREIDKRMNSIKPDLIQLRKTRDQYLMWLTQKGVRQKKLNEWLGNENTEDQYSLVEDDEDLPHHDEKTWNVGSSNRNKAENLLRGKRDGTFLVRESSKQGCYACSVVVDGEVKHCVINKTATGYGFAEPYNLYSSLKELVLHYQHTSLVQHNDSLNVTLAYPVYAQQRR
Chain of PI3K p110 beta/p85 alpha (P42338 whole entry): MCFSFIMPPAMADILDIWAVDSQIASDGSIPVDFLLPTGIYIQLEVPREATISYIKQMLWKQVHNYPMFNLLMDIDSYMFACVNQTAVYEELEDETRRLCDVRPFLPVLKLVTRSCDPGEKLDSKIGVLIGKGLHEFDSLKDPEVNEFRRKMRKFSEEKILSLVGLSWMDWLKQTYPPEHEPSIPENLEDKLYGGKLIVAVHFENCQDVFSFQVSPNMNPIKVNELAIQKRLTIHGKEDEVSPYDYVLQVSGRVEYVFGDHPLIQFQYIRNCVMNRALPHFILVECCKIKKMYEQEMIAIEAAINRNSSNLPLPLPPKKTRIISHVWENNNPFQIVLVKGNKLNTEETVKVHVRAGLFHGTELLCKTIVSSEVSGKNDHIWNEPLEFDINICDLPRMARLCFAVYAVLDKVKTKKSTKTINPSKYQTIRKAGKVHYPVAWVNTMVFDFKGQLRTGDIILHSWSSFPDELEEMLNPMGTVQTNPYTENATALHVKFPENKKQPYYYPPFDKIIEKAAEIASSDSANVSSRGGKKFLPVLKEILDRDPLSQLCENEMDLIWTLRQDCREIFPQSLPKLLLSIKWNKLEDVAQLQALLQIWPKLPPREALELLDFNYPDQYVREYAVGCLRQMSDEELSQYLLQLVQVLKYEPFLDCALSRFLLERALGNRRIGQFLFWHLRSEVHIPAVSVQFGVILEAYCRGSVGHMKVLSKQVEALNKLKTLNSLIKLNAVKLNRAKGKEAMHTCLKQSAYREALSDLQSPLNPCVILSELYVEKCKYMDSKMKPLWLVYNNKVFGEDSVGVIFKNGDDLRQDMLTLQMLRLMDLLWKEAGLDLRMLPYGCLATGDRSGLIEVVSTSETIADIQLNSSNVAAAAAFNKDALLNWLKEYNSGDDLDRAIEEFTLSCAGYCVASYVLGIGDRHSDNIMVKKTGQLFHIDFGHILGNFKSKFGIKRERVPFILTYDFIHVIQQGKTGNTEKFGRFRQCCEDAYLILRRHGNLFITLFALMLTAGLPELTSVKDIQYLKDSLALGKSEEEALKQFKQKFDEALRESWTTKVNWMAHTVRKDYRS
Chain of PI3-kinase p110-delta/p85-alpha (P27986 whole entry): as the sequence (P27986 whole entry) above
Chain of PI3-kinase p110-delta/p85-alpha (O00329 whole entry): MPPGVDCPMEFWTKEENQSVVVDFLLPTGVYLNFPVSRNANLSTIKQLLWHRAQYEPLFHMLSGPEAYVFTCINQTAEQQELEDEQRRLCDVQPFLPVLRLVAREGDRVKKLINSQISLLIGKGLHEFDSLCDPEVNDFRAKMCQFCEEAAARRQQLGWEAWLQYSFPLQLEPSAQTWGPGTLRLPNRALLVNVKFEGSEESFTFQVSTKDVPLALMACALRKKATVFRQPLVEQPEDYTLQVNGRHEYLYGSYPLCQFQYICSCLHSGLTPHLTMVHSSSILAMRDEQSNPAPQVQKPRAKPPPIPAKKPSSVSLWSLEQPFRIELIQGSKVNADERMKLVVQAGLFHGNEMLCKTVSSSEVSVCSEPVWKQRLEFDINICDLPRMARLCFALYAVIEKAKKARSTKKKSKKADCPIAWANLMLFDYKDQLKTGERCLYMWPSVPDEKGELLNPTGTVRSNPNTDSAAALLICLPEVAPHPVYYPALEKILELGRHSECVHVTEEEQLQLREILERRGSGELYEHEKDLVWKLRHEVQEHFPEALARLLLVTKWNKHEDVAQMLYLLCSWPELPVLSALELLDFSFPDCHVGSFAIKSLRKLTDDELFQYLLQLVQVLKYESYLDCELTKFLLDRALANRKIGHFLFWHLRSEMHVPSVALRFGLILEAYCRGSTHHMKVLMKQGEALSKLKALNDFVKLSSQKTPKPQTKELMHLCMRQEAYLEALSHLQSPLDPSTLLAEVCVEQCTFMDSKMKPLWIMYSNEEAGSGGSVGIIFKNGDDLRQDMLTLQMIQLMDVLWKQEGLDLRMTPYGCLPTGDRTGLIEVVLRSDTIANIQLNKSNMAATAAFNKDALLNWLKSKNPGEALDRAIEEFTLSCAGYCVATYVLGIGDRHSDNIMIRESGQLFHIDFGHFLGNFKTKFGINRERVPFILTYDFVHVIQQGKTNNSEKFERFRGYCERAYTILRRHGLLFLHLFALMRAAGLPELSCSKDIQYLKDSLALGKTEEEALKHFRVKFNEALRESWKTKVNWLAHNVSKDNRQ

| SMILES | IC50 (HCT-116) [nM] | IC50 (MCF7) [nM] | other results |
| --- | --- | --- | --- |
| COc1ccc(Cn2cnc3ccc(-c4cnc(OC)c(NS(=O)(=O)c5ccc(F)cc5)c4)cc3c2=O)cc1 | 2800 | 3340 | – |
| COc1ncc(-c2ccc3ncn([C@@H]4CCN(C(C)=O)C4)c(=O)c3c2)cc1NS(=O)(=O)c1ccc(F)cc1 | 4720 | 2450 | – |
| COc1ncc(-c2ccc3ncn([C@H]4CCN(C(=O)C5CC5)C4)c(=O)c3c2)cc1NS(=O)(=O)c1ccc(F)cc1 | 710 | 2360 | IC50 [1]: 7.3 nM; IC50 (PI3K p110 beta/p85 alpha): 209 nM; IC50 [2]: 116 nM; IC50 [3]: 106 nM; IC50 [4]: 208 nM; Ratio IC50 [5]: 10; inhibition in vivo at 20 mg/kg (CCRF S-180 [6]): 34.5%; inhibition in vivo at 40 mg/kg (CCRF S-180 [7]): 58%; Activity (Mus musculus): Toxic |
| CCN(CC)CCn1cnc2ccc(-c3cnc(OC)c(NS(=O)(=O)c4ccc(F)cc4F)c3)cc2c1=O | 1030 | 2590 | – |
| COc1ncc(-c2ccc3ncn([C@H]4CCN(C(=O)OC(C)(C)C)C4)c(=O)c3c2)cc1NS(=O)(=O)c1ccc(F)cc1 | 660 | 2730 | – |
| COc1ncc(-c2ccc3ncn(C4CCN(C(=O)C5CCOCC5)CC4)c(=O)c3c2)cc1NS(=O)(=O)c1ccc(F)cc1 | 960 | 2900 | – |
| COc1ncc(-c2ccc3ncn(C4CCN(CC5CC5)CC4)c(=O)c3c2)cc1NS(=O)(=O)c1ccc(F)cc1 | 1220 | 2260 | – |
| COc1ncc(-c2ccc3ncn(CCN4CCCC4)c(=O)c3c2)cc1NS(=O)(=O)c1ccc(F)cc1 | 2640 | 3820 | – |
| COc1ncc(-c2ccc3ncn(C4CCN(C(=O)C5CC5)CC4)c(=O)c3c2)cc1NS(=O)(=O)c1ccc(F)cc1 | 1350 | 2730 | – |
| COc1ncc(-c2ccc3ncn(CCN(C)C)c(=O)c3c2)cc1NS(=O)(=O)c1ccc(F)cc1 | 2690 | 3720 | – |
| COc1ncc(-c2ccc3ncn(Cc4ccccc4)c(=O)c3c2)cc1NS(=O)(=O)c1ccc(F)cc1 | 4740 | 5900 | – |
| COc1ncc(-c2ccc3ncn(-c4ccc(CN5CCOCC5)cc4)c(=O)c3c2)cc1NS(=O)(=O)c1ccc(F)cc1 | 1420 | 3490 | – |
| COc1ncc(-c2ccc3ncn([C@H]4CCN(CC5CC5)C4)c(=O)c3c2)cc1NS(=O)(=O)c1ccc(F)cc1 | 670 | 1030 | IC50 [1]: 6.7 nM; IC50 (PI3K p110 beta/p85 alpha): 24 nM; IC50 [2]: 181 nM; IC50 [3]: 21 nM; IC50 [4]: 114 nM; Ratio IC50 [5]: 10 |
| COc1ncc(-c2ccc3ncn(Cc4cccnc4)c(=O)c3c2)cc1NS(=O)(=O)c1ccc(F)cc1 | 1290 | 1780 | – |
| COc1ncc(-c2ccc3ncn([C@@H]4CCN(C(=O)C5CC5)C4)c(=O)c3c2)cc1NS(=O)(=O)c1ccc(F)cc1 | 6090 | 2260 | – |
| Cn1c(=O)n(-c2ccc(C(C)(C)C#N)cc2)c2c3cc(-c4cnc5ccccc5c4)ccc3ncc21 [DACTOLISIB] | 560 | 1090 | – |

| SMILES | IC50 (HCT-116) [nM] | IC50 (MCF7) [nM] | other results |
| --- | --- | --- | --- |
| COc1ncc(-c2ccc3ncn(Cc4ccncc4)c(=O)c3c2)cc1NS(=O)(=O)c1ccc(F)cc1 | 2950 | 1840 | – |
| COc1ncc(-c2ccc3ncn([C@H]4CCNC4)c(=O)c3c2)cc1NS(=O)(=O)c1ccc(F)cc1 | 1460 | 2770 | – |
| COc1ncc(-c2ccc3ncn(CCN4CCOCC4)c(=O)c3c2)cc1NS(=O)(=O)c1ccc(Cl)cc1 | 2020 | 4140 | – |
| COc1ncc(-c2ccc3ncn(-c4ccc(CN5CCN(C)CC5)cc4)c(=O)c3c2)cc1NS(=O)(=O)c1ccc(F)cc1 | 1250 | 4600 | – |
| COc1ncc(-c2ccc3ncn(CCN4CCOCC4)c(=O)c3c2)cc1NS(=O)(=O)c1ccc(F)cc1 | 1820 | 3200 | – |
| COc1ncc(-c2ccc3ncn(CCN4CCN(C)CC4)c(=O)c3c2)cc1NS(=O)(=O)c1ccc(F)cc1 | 1450 | 3000 | – |
| COc1ncc(-c2ccc3ncn(CCN4CCCCC4)c(=O)c3c2)cc1NS(=O)(=O)c1ccc(F)cc1 | 2750 | 2950 | – |
| COc1ncc(-c2ccc3ncn(CCN4CCOCC4)c(=O)c3c2)cc1NS(=O)(=O)c1ccc(C)cc1 | 1350 | 3480 | – |
| COc1ncc(-c2ccc3ncn(C4CCN(C(=O)OC(C)(C)C)CC4)c(=O)c3c2)cc1NS(=O)(=O)c1ccc(F)cc1 | 1530 | 4360 | – |
| COc1ncc(-c2ccc3ncn(C4CCNCC4)c(=O)c3c2)cc1NS(=O)(=O)c1ccc(F)cc1 | 1150 | 1670 | – |
| COc1ncc(-c2ccc3ncn([C@H]4CCN(C(C)=O)C4)c(=O)c3c2)cc1NS(=O)(=O)c1ccc(F)cc1 | 1250 | 2520 | – |
| COc1ncc(-c2ccc3ncn([C@H]4CCN(C(=O)C5CCOCC5)C4)c(=O)c3c2)cc1NS(=O)(=O)c1ccc(F)cc1 | 600 | 1620 | – |
| COc1ncc(-c2ccc3ncn(C4CCN(C(C)=O)CC4)c(=O)c3c2)cc1NS(=O)(=O)c1ccc(F)cc1 | 1300 | 2630 | – |
| CCCCn1cnc2ccc(-c3cnc(OC)c(NS(=O)(=O)c4ccc(F)cc4)c3)cc2c1=O | 4060 | 3930 | – |
| CCN(CC)CCn1cnc2ccc(-c3cnc(OC)c(NS(=O)(=O)c4ccc(F)cc4)c3)cc2c1=O | 1200 | 2340 | – |
| COc1ncc(-c2ccc3ncn([C@@H]4CCN(CC5CC5)C4)c(=O)c3c2)cc1NS(=O)(=O)c1ccc(F)cc1 | 4880 | 2030 | – |
